PMC7655718 (The Journal of antibiotics, 2020)
Values after ≈ are worked out from the molar mass of the structure shown. Like-named read-outs stand apart in the source and are kept apart here.

Columns and labels:
[1] = system: S. aureus ATCC 25923 (Sa23); assay: MIC, microdilution with resazurin; type: cell-based; settings: Staphylococcus aureus, ATCC25923, read-out: MIC Sa23
Method in brief: (§1)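 Compounds dissolved in DMSO at 2 mg/mL. Overnight blood-agar colonies were suspended in PBS to 0.5 McFarland, then diluted in Mueller Hinton broth to about 1x10^6 cfu/mL with resazurin (1:1000 of 0.1% w/v stock). Twofold DMSO dilutions were added 1:40, giving 50 to 0.4 μg/mL at 2.5% DMSO. Incubation was 35 °C for 16-20 h. Blue/non-turbid wells counted as inhibited, pink/turbid as grown.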

[2] = system: S. aureus ATCC 33591 (Sa91); assay: MIC, microdilution with resazurin; type: cell-based; settings: Staphylococcus aureus, ATCC33591, read-out: MIC Sa91
Method in brief: as §1

[3] = system: S. aureus ATCC 33592 (Sa92); assay: MIC, microdilution with resazurin; type: cell-based; settings: Staphylococcus aureus, ATCC33592, read-out: MIC Sa92
Method in brief: as §1

[4] = system: S. aureus ATCC 700699 (Sa99); assay: MIC, microdilution with resazurin; type: cell-based; settings: Staphylococcus aureus, ATCC700699, read-out: MIC Sa99
Method in brief: as §1

[5] = system: S. aureus BAA-2312 (Sa12); assay: MIC, microdilution with resazurin; type: cell-based; settings: Staphylococcus aureus, BAA2312, read-out: MIC Sa12
Method in brief: as §1

[6] = system: S. epidermidis 700296 (Se); assay: MIC, microdilution with resazurin; type: cell-based; settings: Staphylococcus epidermidis, read-out: MIC Se
Method in brief: as §1

[7] = system: B. subtilis ATCC 6623 (Bs); assay: MIC, microdilution with resazurin; type: cell-based, Bacillus subtilis; settings: Bacillus subtilis, ATCC6623, read-out: MIC Bs
[8] = system: A. baumannii ATCC 747 (Ab47); assay: MIC, microdilution with resazurin; type: cell-based, Acinetobacter baumannii; settings: Acinetobacter baumannii, ATCC747, read-out: MIC Ab47
Method in brief: as §1

[9] = system: A. baumannii ATCC 19606 (type strain, Ab06); assay: MIC and MBC; type: cell-based, Acinetobacter baumannii; settings: Acinetobacter baumannii
Method in brief: as §1

[10] = system: tested Gram-positive bacterial strains; assay: MIC, text summary over tested Gram-positive strains; type: cell-based
A. baumannii ATCC 19606 = assay: Time kill assay; type: cell-based, Acinetobacter baumannii; settings: 4xMIC
Method in brief: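 Growth curves by optical density set the log phase. Log-phase bacteria (about 2 h shaking in Mueller Hinton broth II) were diluted in warm broth to about 3x10^6 cfu/mL. They were exposed to compound at 4xMIC (other multiples where indicated), in triplicate, at 35 °C. Colistin (A. baumannii) or vancomycin (S. aureus) and DMSO were included. Samples at 0, 2, 4, 6, 8, 10, 12 and 24 h were counted by drop plate on blood agar (18-24 h, 35 °C). Log cfu/mL was plotted against time.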

[11] = system: human embryonic kidney cell line (HEK293); assay: Toxicity against HEK293 cell line; type: cell-based
[12] = system: S. aureus ATCC 25923 biofilm formation; assay: Biofilm inhibition assay; type: cell-based, Staphylococcus aureus; settings: 2xMIC, MIC and 0.5xMIC concentrations, 24 hours
Method in brief: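 Blood-agar culture was suspended in PBS (0.5 McFarland), then diluted 1:100 in yeast extract casamino acid broth (about 1x10^6 cfu/mL). Compound at 2xMIC, MIC and 0.5xMIC was added before biofilm formation, in triplicate, with broth-only and bacteria+DMSO controls. Incubation was 35 °C for 24 h. Wells were PBS-washed, dried, stained with 0.1% crystal violet, solubilised in 33% acetic acid and read at 620 nm. % inhibition = [1−(ODcompound−ODbroth)/(ODdmso−ODbroth)]×100, from mean and SD.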

Row | Compound | MIC [1] [µg/mL] | MIC [2] [µg/mL] | MIC [3] [µg/mL] | MIC [4] [µg/mL] | MIC [5] [µg/mL] | MIC [6] [µg/mL] | MIC [7] [µg/mL] | MIC [8] [µg/mL] | MIC ([9]; ATCC19606, read-out: MIC Ab06) [µg/mL] | antimicrobial activity against the tested strains [10] | MIC ([10]; Staphylococcus aureus, read-out: MIC value against S. aureus strains) [µg/mL] | MBC ([9]; ATCC19606) [µg/mL] | MIC ([9]; ATCC19606) [µg/mL] | time kill effect (A. baumannii ATCC 19606; 24 hours at 35 °C) | increase in log10 cfu/mL of the bacterial population (A. baumannii ATCC 19606; through 24 hours) [fold] | MIC ([10]; read-out: MIC value as low as) [µg/mL] | toxicity for HEK293 [11] | inhibition of biofilm formation [12]
1 | O=C(O)c1ccc(-n2cc(/C=N/Nc3ccc([N+](=O)[O-])cc3)c(-c3ccc4ccccc4c3)n2)cc1 [Compound 27] | > 50 | > 50 | > 50 | > 50 | > 50 | > 50 | > 50 | > 50 | > 50 | eliminated the activity |  |  |  |  |  |  |  | 
2 | CN1CCN(/N=C/c2cn(-c3ccc(C(=O)O)cc3)nc2-c2ccc3ccccc3c2)CC1 [Compound 31] | > 50 | > 50 | > 50 | > 50 | > 50 | > 50 | > 50 | > 50 | > 50 | failed to show any remarkable antimicrobial activity |  |  |  |  |  |  |  | 
3 | CN(C)/N=C/c1cn(-c2ccc(C(=O)O)cc2)nc1-c1ccc2ccccc2c1 [Compound 29] | > 25 | > 50 | > 25 | 25 (≈ 65 µM) | > 50 | > 25 | > 25 | > 50 | > 50 | did not show any activity |  |  |  |  |  |  |  | 
4 | O=C(O)c1ccc(-n2cc(/C=N/Nc3ccccc3)c(-c3ccc4ccccc4c3)n2)cc1 [Compound 6] | 25 (≈ 57.8 µM) | > 25 | 12.5 (≈ 28.9 µM) | 12.5 (≈ 28.9 µM) | 25 (≈ 57.8 µM) | 25 (≈ 57.8 µM) | 25 (≈ 57.8 µM) | > 50 | > 50 |  | 25 (≈ 57.8 µM) |  |  |  |  |  |  | 
5 | O=C(O)c1ccc(-n2cc(/C=N/NC3=NCCN3)c(-c3ccc4ccccc4c3)n2)cc1 [Compound 33] | > 50 | > 50 | > 50 | > 50 | > 50 | > 50 | > 50 | > 50 | > 50 | failed to show any remarkable antimicrobial activity |  |  |  |  |  |  |  | 
6 | COc1ccc(N/N=C/c2cn(-c3ccc(C(=O)O)cc3)nc2-c2ccc3ccccc3c2)cc1 [Compound 13] | > 25 | 25 (≈ 54.1 µM) | 25 (≈ 54.1 µM) | 12.5 (≈ 27 µM) | > 25 | > 25 | > 25 | > 50 | > 50 | reduced the potency drastically |  |  |  |  |  |  |  | 
7 | O=C(O)c1ccc(-n2cc(/C=N/N3CCCCC3)c(-c3ccc4ccccc4c3)n2)cc1 [Compound 30] | > 25 | > 25 | 25 (≈ 58.9 µM) | 25 (≈ 58.9 µM) | > 50 | > 25 | 25 (≈ 58.9 µM) | > 50 | > 50 | failed to show any remarkable antimicrobial activity |  |  |  |  |  |  |  | 
8 | Cc1ccc(N/N=C/c2cn(-c3ccc(C(=O)O)cc3)nc2-c2ccc3ccccc3c2)cc1 [Compound 11] | 25 (≈ 56 µM) | 25 (≈ 56 µM) | 12.5 (≈ 28 µM) | 6.25 (≈ 14 µM) | 25 (≈ 56 µM) | 25 (≈ 56 µM) | 25 (≈ 56 µM) | > 50 | > 50 | reduced the potency drastically |  |  |  |  |  |  |  | 
9 | COC(=O)N/N=C/c1cn(-c2ccc(C(=O)O)cc2)nc1-c1ccc2ccccc2c1 [Compound 34] | > 50 | > 50 | > 50 | > 50 | > 50 | > 50 | > 50 | > 50 | > 50 | failed to show any remarkable antimicrobial activity |  |  |  |  |  |  |  | 
10 | O=C(O)c1ccc(-n2cc(/C=N/Nc3ccc(Cl)cc3)c(-c3ccc4ccccc4c3)n2)cc1 [Compound 16] | 6.25 (≈ 13.4 µM) | 12.5 (≈ 26.8 µM) | 3.12 (≈ 6.69 µM) | 1.56 (≈ 3.34 µM) | 6.25 (≈ 13.4 µM) | 6.25 (≈ 13.4 µM) | 12.5 (≈ 26.8 µM) | 6.25 (≈ 13.4 µM) | 3.12 (≈ 6.69 µM) |  |  | 50 (≈ 107 µM) | 3.12 (≈ 6.69 µM) | bacteriostatic effect | ≤ 2 |  |  | 
11 | O=C(O)c1ccc(-n2cc(/C=N/N(Cc3ccccc3)c3ccccc3)c(-c3ccc4ccccc4c3)n2)cc1 [Compound 9] | 3.12 (≈ 5.98 µM) | 1.56 (≈ 2.99 µM) | 1.56 (≈ 2.99 µM) | 1.56 (≈ 2.99 µM) | 3.12 (≈ 5.98 µM) | 3.12 (≈ 5.98 µM) | 25 (≈ 47.8 µM) | > 50 | > 50 |  |  |  |  |  |  | ≥ 1.56 |  | 
12 | O=C(O)c1ccc(N/N=C/c2cn(-c3ccc(C(=O)O)cc3)nc2-c2ccc3ccccc3c2)cc1 [Compound 28] | > 50 | > 50 | > 50 | > 50 | > 50 | > 50 | > 50 | > 50 | > 50 | eliminated the activity |  |  |  |  |  |  |  | 
13 | O=C(O)c1ccc(-n2cc(/C=N/n3cnnc3)c(-c3ccc4ccccc4c3)n2)cc1 [Compound 32] | > 50 | > 50 | > 50 | > 50 | > 50 | > 50 | > 50 | > 50 | > 50 | failed to show any remarkable antimicrobial activity |  |  |  |  |  |  |  | 
14 | N#Cc1ccc(N/N=C/c2cn(-c3ccc(C(=O)O)cc3)nc2-c2ccc3ccccc3c2)cc1 [Compound 26] | > 50 | > 50 | > 50 | > 50 | > 50 | > 50 | > 50 | > 50 | > 50 | eliminated the activity |  |  |  |  |  |  |  | 
15 | O=C(O)c1ccc(-n2cc(/C=N/Nc3c(F)c(F)c(F)c(F)c3F)c(-c3ccc4ccccc4c3)n2)cc1 [Compound 24] | 3.12 (≈ 5.98 µM) | > 50 | 0.78 (≈ 1.49 µM) | 0.78 (≈ 1.49 µM) | > 50 | > 50 | 1.56 (≈ 2.99 µM) | > 50 | > 50 |  |  |  |  |  |  | ≥ 0.78 | selective toxicity for bacterial cells | 
16 | O=C(O)c1ccc(-n2cc(/C=N/N(c3ccccc3)c3ccccc3)c(-c3ccc4ccccc4c3)n2)cc1 [Compound 8] | 1.56 (≈ 3.07 µM) | 3.12 (≈ 6.14 µM) | 1.56 (≈ 3.07 µM) | 1.56 (≈ 3.07 µM) | 3.12 (≈ 6.14 µM) | 1.56 (≈ 3.07 µM) | 12.5 (≈ 24.6 µM) | > 50 | > 50 |  |  |  |  |  |  | ≥ 1.56 |  | very effective
17 | CN(/N=C/c1cn(-c2ccc(C(=O)O)cc2)nc1-c1ccc2ccccc2c1)c1ccccc1 [Compound 7] | > 50 | > 50 | 1.56 (≈ 3.49 µM) | 1.56 (≈ 3.49 µM) | > 50 | > 50 | > 50 | > 50 | > 50 |  |  |  |  |  |  |  |  | 
18 | CCc1ccccc1N/N=C/c1cn(-c2ccc(C(=O)O)cc2)nc1-c1ccc2ccccc2c1 [Compound 12] | 25 (≈ 54.3 µM) | 25 (≈ 54.3 µM) | 12.5 (≈ 27.1 µM) | 12.5 (≈ 27.1 µM) | 25 (≈ 54.3 µM) | > 25 | 25 (≈ 54.3 µM) | > 50 | > 50 | reduced the potency drastically |  |  |  |  |  |  |  | 
